Screening data: PubChem, several laboratories
Yeast life ext: compounds extending yeast replicative lifespan, primary screen, S. cerevisiae, OD615 | S. cerevisiae growth with nicotinamide; deaD strain in restrictive glucose medium | inhibition of the nicotinamide effect, % at 10 µM | 130,000 tested, 0.68% active | AID 775, 2007;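 active means inhibition above a set limit, placed 3 SD over the median of all compounds, cut at about 26% in these data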;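 further: 0% = nicotinamide-treated wells and 100% = cells grown without nicotinamide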
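System: Modified budding yeast, DeaD strain | Buffer or medium: Restrictive glucose medium | Also added: 1.5 mM nicotinamide | Doses: 10 µM single point, 0.25% DMSO | Schedule: 48 h compound exposure at 30 °C, humidified | Detection: Absorbance at 615 nm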
RAM network inh: inhibitors of the yeast RAM network, primary screen, dse1pr::URA3 reporter, 5-FOA selection; S. cerevisiae dse1pr::URA3 reporter, 5-FOA growth OD615, 2 d; analog-sensitive cbk1-as2 kinase mutant strain; inhibition, % at 50 µM; 190,000 tested, 1.8% active; AID 868, 2007;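 active means inhibition above a set limit, 3 SD over mean compound inhibition, cut at about 8.4% in these data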;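 further: 0% = DMSO-only wells with no growth and 100% = 10 µM 1-NA-PP1 full growth; inhibition rescues growth on 5-FOA so higher OD means more RAM inhibition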
Yeast growth inh: growth inhibitors of yeast BB579 in restrictive medium, primary screen, yeast lifespan-shortening project, S. cerevisiae. OD615, 48 h. inhibition, % at 10 µM. 140,000 tested, 0.51% active. AID 804, 2007;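 active means inhibition above a set limit, 3 SD over the mean compound inhibition, cut at about 44% in these data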
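Test system: DeaD yeast strain BB579 / Buffer or medium: restrictive glucose-based CSMM-D medium / Doses: single 10 µM dose / Schedule: 4 h cell preincubation, 48 h compound exposure, 30 °C humidified / Technique: culture absorbance at 615 nm / Controls: amphotericin B positive control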
INS promoter inh: inhibitors of insulin promoter-driven GFP, primary screen, imaging, TRM-6 cells, eGFP reporter, cell count; reporter expression induced with tamoxifen; inhibition, % at 2 µM; 130,000 tested, 0.9% active; AID 1273, 2008;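 active means inhibition above the mean plus 3 SD, with well images judged a real hit on visual review, cut at about 60% in these data, passing the limit was not always enough; inconclusive means inhibition over the cutoff but images rejected on review; inactive means inhibition not above the cutoff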
Insulin prom up: insulin promoter activators in MIN6 cells, imaging, high-content screening, mouse beta cells; MIN6 insulin promoter-GFP reporter; hits give high values; 190,000 tested, 0.3% active; z-score at 5 µM;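 active means z-score above 3 at 5 µM with at least 500 cells counted in the well; inconclusive means wells under 500 cells, flagged as cytotoxic or low count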
RAM efflux-def: 5-FOA growth of efflux-deficient control yeast, dose response, counter-screen for RAM network inhibitor project, S. cerevisiae, OD615; max inhibition, %; S. cerevisiae efflux-deficient reporter strain, 5-FOA growth OD615, 2 days; shares compounds with RAM network inh; AID 1305, 2008; 1,200 tested, under 10 active; call rule not given here;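 further: plate controls were vehicle for no effect and reference inhibitor for full effect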
Starred values were filed as active, the others as inactive; ? = inconclusive; . = no result shown. In the library only some 3% were active in any assay of this set; here they are far more common.

SMILES | Yeast life ext | RAM network inh | Yeast growth inh | INS promoter inh | Insulin prom up | others
NC1=NC(=O)C(c2ccccc2)O1 (stereo not given) | . | . | . | . | 0.51
CCCCn1c(NS(=O)(=O)c2ccc(C)cc2)c(C(=O)OCC)c2nc3ccccc3nc21 | 93.2* | -0.8 | -74.6 | -25.0 | 0.36
CC1CN(CCc2ccccc2)CC(C)O1 (stereo not given) | 7.4 | 1.2 | -14.3 | 70.3* | 1.52
O=C1CC(C(=O)N2CCC3(CC2)OCCO3)CN1CCc1ccccc1 (stereo not given) | -1.4 | 2.2 | -18.2 | 80.0* | 0.09
Cc1ccc(C(=O)O)cc1N=Nc1c(O)[nH]c(=O)[nH]c1=O | . | 4.1 | . | . | 0.58
CCCCc1ccc2[nH]cc(CCN)c2c1 | -2.3 | 2.8 | -43.5 | 10.3 | 3.13*
Cc1ccc(NP(=O)(Oc2ccccc2F)Oc2ccccc2F)cc1C | 14.1 | 16.7* | -36.1 | . | -0.17 | RAM efflux-def=1.6
O=P(NCc1ccccc1)(Oc1ccccc1)Oc1ccccc1 | 26.8* | 0.6 | -7.0 | . | 0.09
Oc1ccc(/C=N/NP(=S)(c2ccccc2)c2ccccc2)c(O)c1O | -25.8 | 1.6 | -46.1 | 8.6 | 0.37
CC(C)(C)c1ccc(O)c(CN2CCN(c3ccccc3)CC2)c1 | 3.6 | 1.1 | -27.8 | 82.3* | -0.47
Oc1c(Br)cc(Br)cc1CN1CCN(Cc2ccccc2)CC1 | -10.9 | -0.8 | -22.5 | 7.1 | -0.04
O=c1c2ccccc2nc(C[n+]2ccccc2)n1-c1cccc(C(F)(F)F)c1 | . | -0.5 | . | . | 0.71
C=Cn1ccnc1P(O)(=S)c1nc(C)c(CCOC(C)=O)s1 (stereo not given) | . | 0.7 | . | -2.9 | -0.12
CCCCn1c(=O)c(C(=O)Nc2nc3ccccc3[nH]2)c(O)c2ccccc21 | . | . | . | . | 0.07
CCn1nc(-c2cccs2)nc2c(=O)n(C)c(=O)nc1-2 | -14.8 | 0.0 | 99.6* | . | ?
CN1Cc2c(c(C#N)c(N)n(C)c2=S)CC1(C)C | . | 0.0 | . | . | -0.15
CC1=C(/C=C/c2ccccc2)CCN(C)C1 | -3.2 | 0.1 | -8.0 | . | 0.18
CC1CC(OP(O)(=S)c2ccc(N(C)C)cc2NC(=O)c2cccs2)CC(C)(C)C1 (stereo not given) | . | 3.9 | . | . | 0.64
CCn1c(P(C)(=O)O)nc2cc(NC(=O)c3ccccc3F)ccc21 | . | 0.1 | . | 16.7 | 0.34
O=P(Nc1ccccc1)(Nc1ccccc1)Oc1ccc(Cl)cc1 | -4.3 | 5.3 | 6.5 | -51.7 | -0.64
CC(C)CC(=O)NC(Oc1ccc(Cl)cc1)C(Cl)(Cl)Cl (stereo not given) | -13.1 | 0.1 | -6.9 | -77.4 | -0.99
O=C1NC(=O)N(c2ccccc2)C(=O)/C1=C/c1ccc(Sc2ccccc2)o1 | 31.7* | 7.8 | 11.7 | 16.7 | .
Cc1ccc(Cn2cc(C=O)c(-c3ccc(C)cc3)n2)cc1 | 1.0 | 15.6* | -17.8 | 30.0 | -0.09 | RAM efflux-def=1.0
Cn1cccc1/C=C1\C(=O)NC(=O)N(CCC2=CCCCC2)C1=O | 4.3 | 4.3 | -38.8 | . | 0.13
O=P(Nc1cccc(F)c1)(Oc1ccccc1F)Oc1ccccc1F | . | . | . | . | -0.18
SMILES | Yeast life ext | RAM network inh | Yeast growth inh | INS promoter inh | Insulin prom up | others
Cc1ccccc1-n1c(O)c(C(c2ccncc2)c2c(O)n(-c3ccccc3C)c(=O)[nH]c2=O)c(=O)[nH]c1=O | . | . | . | . | 0.3
c1ccc2oc(N3CCNCC3)nc2c1 | -3.2 | 2.3 | -39.6 | . | 1.56
O=P(NS(=O)(=O)c1ccccc1)(Oc1ccccc1)Oc1ccccc1 | -1.7 | 1.3 | -35.0 | . | -0.64
FC(F)(F)c1nc(N2CCN(c3ccccc3)CC2)nc2c1CCCCC2 | -6.8 | 13.8* | -53.2 | . | -0.84 | RAM efflux-def=3.9
Cc1ccc(N(C)C(=O)Oc2ccc(C(=O)c3ccc(Cl)cc3)cc2)cc1 | 82.4* | 4.3 | -17.8 | -50.0 | -0.39
COc1cccc(NP(=O)(Oc2ccc(Cl)cc2)Oc2ccc(Cl)cc2)c1 | 4.5 | 15.3* | -28.9 | -6.7 | -0.09 | RAM efflux-def=5.1
CSc1ccc(C(c2c(O)c3ccccc3oc2=O)c2c(C)n(C)n(-c3ccccc3)c2=O)cc1 (stereo not given) | . | 8.2 | . | ? | 0.43
CSc1ncc(Cl)c(C(=O)O)n1 | -4.5 | 0.7 | -32.9 | -9.7 | 0.26
Nc1ccncc1 | 9.8 | 1.0 | -52.2 | 4.8 | .
C=CCSC1=N/C(=C\c2cc(OC)c3c(c2)OCO3)C(=O)S1 | -2.6 | 12.5* | -35.1 | 7.1 | 0.18 | RAM efflux-def=3.4
Clc1ccc(COC(Cn2ccnc2)c2ccc(Cl)cc2Cl)c(Cl)c1 (stereo not given) | -10.2 | -1.0 | 99.9* | -45.5 | .
Cc1cc(C)cc(N2C(=O)NC(=O)/C(=C\c3cccn3-c3ccccc3)C2=O)c1 | 24.6 | 9.8* | -56.2 | 38.7 | -0.17
O=c1[nH]c(=S)n(C2CC2)c(O)c1C=Nc1cccc(C(F)(F)F)c1 | 3.5 | 2.5 | -30.4 | . | 0.66
CCc1cccc(C)c1NC(=S)N1CC2CC(C1)c1cccc(=O)n1C2 (stereo not given) | -5.1 | 1.2 | -9.0 | . | 0.29
O=C1NC(=O)N(c2cccc(Cl)c2)C(=O)/C1=C\c1ccc(Sc2nc3ccccc3[nH]2)o1 | -0.2 | 2.7 | -3.2 | 21.4 | 0.37
CCN1C(=O)C(=C/C=C/c2ccco2)C(=O)N(CC)C1=S | 34.0* | 4.1 | -29.7 | 29.0 | 0.57
O=C(O)c1cccc2c1NC(C(=O)O)C1CC(Sc3ccccc3[N+](=O)[O-])C(Cl)C21 (stereo not given) | -0.5 | 15.2* | -17.6 | 6.9 | 0.19 | RAM efflux-def=6.8
O=C(N/N=C/c1c(O)n(CCc2ccc(F)cc2)c(=O)[nH]c1=O)c1ccncc1 | . | 8.6* | . | -33.3 | 0.1
Cc1ccc(-c2nc3ccc(Cl)cc3n2OC(=O)N(C)C)cc1 | 92.4* | 3.6 | -44.5 | -44.8 | 0.66
Cc1nc2c(c(=O)[nH]1)C(c1ccccc1Cl)c1c(c3ccccc3oc1=O)O2 (stereo not given) | . | . | . | . | -0.3
COc1ccc(N2C(=O)/C(=C/C=C/c3ccccc3[N+](=O)[O-])C(=O)NC2=S)cc1 | . | 16.6* | . | 0.0 | 0.48 | RAM efflux-def=2.4
CCOc1ccc2nc(N=Nc3c(O)[nH]c(=S)[nH]c3=O)sc2c1 | . | 12.1* | . | . | -0.32 | RAM efflux-def=6.5
Cn1cc(C(=O)NP(=O)(N2CCOCC2)N2CCOCC2)c2ccccc21 | . | 1.4 | . | . | -0.14
Cc1cccc(NP(=O)(Oc2ccccc2F)Oc2ccccc2F)c1 | 10.2 | 16.2* | -43.4 | -31.0 | . | RAM efflux-def=1.7
O=c1[nH]c(=O)n(C2CCCCC2)c(O)c1/C=C/C=Nc1ccccc1 | . | . | . | . | 0.77
SMILES | Yeast life ext | RAM network inh | Yeast growth inh | INS promoter inh | Insulin prom up | others
O=C1C=Cc2ccccc2C1=O | 30.9* | -1.2 | -31.6 | -47.6 | .
CN1C(=O)/C(=C/c2cccn2-c2ccc3ccccc3c2)C(=O)NC1=S | 48.6* | 15.1* | -10.2 | 25.7 | 0.1 | RAM efflux-def=4.0
Nc1cc(Cl)c2nonc2c1[N+](=O)[O-] | 37.1* | -0.1 | -14.1 | 25.8 | -1.38
CC(=NCCC1=CCCCC1)c1c(O)n(-c2ccccc2)c(=O)[nH]c1=O | . | . | . | . | -0.81
CC(=O)Nc1ccccc1OP1(=O)COc2ccccc2OC1 | 0.5 | 0.5 | 2.7 | 76.9* | -0.67
NC(=O)OCCSc1nnc(-c2cccc(C(N)=S)c2)o1 | . | 0.6 | -14.1 | 5.6 | .
CC(C)(C#CCCCCC#CC(C)(C)[N+](C)(C)C)[N+](C)(C)C | . | . | . | . | 0.29
